The list is not random: actives were taken first. Their share in the collection is about 5.9%.
MT1-MMP txn act – activates MT1-MMP transcription; actives 0.16% (n = 86,000); activation factor at 10 µM; HT1080 MT1-MMP promoter luciferase reporter, luminescence, overnight; active compounds read high; AID 750;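 active means activation factor of at least 2 for MT1-MMP transcription at 10 µM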
Lung fibro prol – blocks proliferation of human lung fibroblasts; viability, % at 10 µM; AID 719; actives 1.1% (n = 85,000); LL 47 human lung fibroblast viability, ATP luminescence; active compounds read low;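 active means viability at or below 50% in the single dose screen; inactive means viability above 50%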;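 further: compound exposure lasted 72 h before the ATP readout; 100% = median luminescence of untreated cell-only wells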
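Times – overnight cell rest, 72 h compound treatment at 37 °C · Test system – human lung fibroblast line LL 47, low passage · Amount – 1,150 cells in each well · Controls – cell-only wells, no compound · Doses – 0.1% DMSO in all compound wells · Measured by – CellTiter-Glo luminescence · Buffer or medium – IMEM plus 15% FBS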
H69AR growth 86K – growth inhibitors of human H69AR lung tumor cells; viability, % at 10 µM; H69AR lung tumor viability, ATP luminescence, 72 h; active compounds read low; actives 6% (n = 85,000);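 active means viability at or below 40%; inactive means viability above 40%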;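 further: multidrug resistant small cell line overexpressing MRP-1 efflux transporter; 100% = mean luminescence of untreated control wells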
Jurkat tox 60K – cytotoxic compounds reducing Jurkat cell viability; Jurkat E6.1 viability, ATP luminescence, 48 h; inhibition, % at 4 µM; actives 1.2% (n = 56,000);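 active means inhibition above the mean inhibition of all tested compounds plus 3 SD, cut at about 28% in these data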
PTK2B oligo ant – antagonists of human Pyk2 oligomerization | Q293 cells, Pyk2 FERM NanoBiT luminescence; active compounds read low | actives 0.83% (n = 99,000) | z-score (the deposit names both 25 µM and 10 µM) | Q14289;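 active means Z-score of -3 or lower, scaled per plate to the spread of control and sample wells; inactive means z-score above -3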;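 further: negative z-score means lost luminescence so less FERM oligomerization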
Target sequence (Q14289 whole entry, looked up): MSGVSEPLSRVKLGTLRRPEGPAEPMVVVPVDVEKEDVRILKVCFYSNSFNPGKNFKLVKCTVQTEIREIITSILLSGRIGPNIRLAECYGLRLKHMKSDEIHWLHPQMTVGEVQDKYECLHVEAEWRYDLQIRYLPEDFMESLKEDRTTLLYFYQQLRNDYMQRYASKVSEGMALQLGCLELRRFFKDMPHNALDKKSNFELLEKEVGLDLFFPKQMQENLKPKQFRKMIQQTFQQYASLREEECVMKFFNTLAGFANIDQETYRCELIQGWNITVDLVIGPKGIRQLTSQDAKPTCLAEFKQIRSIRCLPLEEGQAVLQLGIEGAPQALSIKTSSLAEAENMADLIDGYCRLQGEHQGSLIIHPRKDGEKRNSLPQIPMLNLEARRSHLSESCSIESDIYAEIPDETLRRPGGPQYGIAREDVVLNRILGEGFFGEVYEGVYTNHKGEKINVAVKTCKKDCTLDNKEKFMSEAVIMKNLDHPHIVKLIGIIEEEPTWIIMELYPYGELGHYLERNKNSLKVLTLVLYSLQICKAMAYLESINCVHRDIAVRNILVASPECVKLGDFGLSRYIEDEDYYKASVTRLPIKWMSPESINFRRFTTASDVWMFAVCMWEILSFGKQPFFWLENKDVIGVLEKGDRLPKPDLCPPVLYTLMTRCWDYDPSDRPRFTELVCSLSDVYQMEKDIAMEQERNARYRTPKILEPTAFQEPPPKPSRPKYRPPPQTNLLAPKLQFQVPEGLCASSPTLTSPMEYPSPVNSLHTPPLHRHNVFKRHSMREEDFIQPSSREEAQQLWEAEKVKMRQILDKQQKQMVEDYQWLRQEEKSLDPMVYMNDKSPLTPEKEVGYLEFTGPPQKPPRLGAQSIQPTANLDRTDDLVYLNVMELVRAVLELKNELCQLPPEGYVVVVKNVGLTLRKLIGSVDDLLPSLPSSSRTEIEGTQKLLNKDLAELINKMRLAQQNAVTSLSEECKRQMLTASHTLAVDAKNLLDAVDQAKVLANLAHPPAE
HUVEC inhibit – human endothelial cell proliferation inhibition | HUVEC proliferation, CellTiter-Glo luminescence, 72 h; active compounds read low | viability, % at 10 µM (by protocol) | actives 1.1% (n = 86,000) | AID 648;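 active means viability at or below 30%; inactive means viability above 30%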;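 further: 100% = median luminescence of DMSO-only cell control wells on each plate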
* hit, by the source's call; x = no result shown.

SMILES	MT1-MMP txn act	Lung fibro prol	H69AR growth 86K	Jurkat tox 60K	PTK2B oligo ant	HUVEC inhibit
CC(=O)c1ccc(NC(=O)c2cnn3c(C(F)F)cc(C4CC4)nc23)cc1	1.1	107	104	x	0.97	106
COc1cc(CNCc2ccccn2)ccc1OCc1cccc(Cl)c1	x	x	x	x	-0.11	x
Cc1sc(-n2c(C)cc(C=O)c2C)c(C(=O)O)c1C	1	94	92	x	-0.06	95
Cc1ccc2[nH]c(=O)c(CN(Cc3ccc4c(c3)OCO4)Cc3nnnn3C3CCCC3)cc2c1	1.1	87	11*	10	0.42	65
CCc1ccccc1NC(=O)CN(c1cccc(OC)c1)S(C)(=O)=O	1.1	109	94	-4	1.6	114
CON1C(=O)C(=O)N(OC)C(C)(C)C1C (centres undefined)	x	x	x	x	-0.7	x
Cc1nn(-c2ccccc2)c(C)c1/C=N\NS(=O)(=O)c1ccc(Cl)cc1	x	x	x	x	0.72	x
COCC(=O)Nc1nc2ccccc2s1	x	99	94	x	-0.21	109
O=C(Oc1ccc(F)cc1C(=O)/C=C/c1cccs1)c1cccc([N+](=O)[O-])c1	1.1	64	3.0*	x	0.35	60
Cn1c(NCCCO)nc2c1c(=O)n(Cc1ccccc1F)c(=O)n2C	1.1	103	93	x	1.2	105
Cc1cc(C)c(NC(=O)COc2ccccc2C(=O)Nc2ccc3c(c2)oc2ccccc23)c(C)c1	1.3	47*	26*	x	0.2	82
CCOC(=O)C1=C(N)n2c(s/c(=C\c3ccco3)c2=O)=C(C(=O)OCC)C1c1ccco1 (centres undefined)	1.1	29*	27*	61*	1.7	29*
CCSc1nc(N)c(C#N)c(-c2ccccc2Cl)c1C#N	1.1	99	37*	x	-3.7*	100
CCCn1c(N)c(C(=O)CSc2nc(C)cs2)c(=O)n(C)c1=O	0.9	103	101	x	1.3	93
c1nc(N2CCNCC2)c2sc3nc(N4CCOCC4)c4c(c3c2n1)CCC4	0.9	4.0*	7.9*	x	x	72
CN1C(=O)C(O)(CC(=O)c2ccc(F)cc2)c2cc(Br)ccc21 (centres undefined)	1.2	88	25*	3	x	73
COc1ccc(Oc2cn[nH]c2-c2ccc(O)cc2O)cc1	1.3	96	92	9	-3.5*	85
COc1ccc(-c2noc(CCC(=O)NCc3cccnc3)n2)cc1OC	1.1	101	88	-1	0.3	91
Cc1ccc(C(=O)Nc2ccccc2N2CCN(C(=O)C(C)C)CC2)cc1	1.2	104	81	2	-0.76	94
CC(C)c1cc(NCC2CCCO2)n2c(nc3ccccc32)c1C#N (centres undefined)	1.1	95	9.7*	x	-1.3	80
CC(=O)n1c(Cl)c(NC(=O)CCl)c2ccccc21	0.8	64	1.5*	x	0.8	92
CCN(CC)CCNc1ncnc2c1sc1nc(N3CCOCC3)c3c(c12)CC(C)(C)SC3	0.8	2.6*	2.6*	x	-0.66	7.2*
CCOC(=O)c1cnc(-n2nc(C)cc2C)nc1NCCc1ccccc1	1	45*	1.9*	12	-0.98	60
Cc1nc2ccccc2n1CCc1nc2c3ccccc3nc(SCC#N)n2n1	1.1	77	22*	x	x	28*
Clc1ccccc1-c1nnc2sc(-c3ccncc3)nn12	1	101	87	-4	x	100
SMILES	MT1-MMP txn act	Lung fibro prol	H69AR growth 86K	Jurkat tox 60K	PTK2B oligo ant	HUVEC inhibit
CC1CCN(S(=O)(=O)c2ccc3c(c2)C(=NO)c2cc(S(=O)(=O)N4CCC(C)CC4)ccc2-3)CC1	1.6	2.3*	0.9*	x	-2.8	2.8*
N#CC1=C(N)OC(c2ccccc2)=C(C#N)C1c1ccc2c(c1)OCO2 (centres undefined)	1.1	94	98	1	-1.2	95
COc1ccccc1C1C=C(c2ccccc2)Nc2nnnn21 (centres undefined)	1.4	61	11*	80*	1	69
Cc1ccc(NC(=O)Cn2nnc(-c3ccccc3NC(=O)c3cccs3)n2)cc1	0.6	46*	6.8*	x	-1.3	19*
COc1ccc(CC(=O)Nc2oc(-c3ccccc3)c(-c3ccccc3)c2C#N)cc1OC	1.1	x	x	16	-3.3*	x
CCOC(=O)c1[nH]c(COC(=O)c2ccccc2NC(=O)c2ccco2)c(C(=O)OCC)c1C	x	95	8.5*	x	-0.38	82
O=C(CSc1ncc(-c2ccc(F)cc2)[nH]1)N1CCCCC1	1.2	x	29*	0	0.57	102
CCn1c(SCC(=O)Nc2nc3ccc(OC)cc3s2)nc2c1c(=O)n(C)c(=O)n2C	1.1	94	17*	4	-1.8	73
Cc1ccccc1N1C(=O)c2sc3nc4c(c(=O)n3c2C1=O)CCC4	1.1	85	3.4*	1	0.16	96
COc1ccc(/C=N/N2C(=O)CSC2=S)cc1	1.1	110	110	x	-0.15	104
Cc1c(N(C)C)nc2ccccc2c1N	1.2	x	x	3	-0.16	x
CC(C)(C)c1nn(-c2ccccc2)c2[nH]c(=O)c(CNCc3ccco3)cc12	0.9	100	7.8*	-1	0.26	44
CCCCn1c(SCC(=O)N2CCCCC2)nc2cc(S(N)(=O)=O)ccc21	1.3	97	95	8	0.57	92
CCN(CC)S(=O)(=O)c1cc(C(=O)NC2=NCCS2)ccc1Cl	1.4	94	54	x	-0.67	89
CCC(C)(C)C1CCc2c(sc(NC(=O)c3ccoc3C)c2C(N)=O)C1 (centres undefined)	1.1	89	14*	x	0.47	63
CCC(=O)NS(=O)(=O)c1cccnc1Nc1ccccc1Cl	x	x	x	x	1.3	x
CCc1ccc(CCC(=O)Nc2ccc(C)c(C)c2)o1	1.3	x	x	-2	0.58	x
Oc1ccc(N2CCN(C(=S)NCCc3ccccc3)CC2)cc1	x	x	x	x	1.2	x
O=C(c1cc(-c2ccncc2)nc2ccccc12)N1CCN(c2ccccn2)CC1	0.9	60	19*	x	0.29	51
COc1ccc(C2CC(c3ccc(Cl)c(Cl)c3)Nc3nc(N)nn32)cc1 (centres undefined)	1.1	94	34*	3	x	84
COC(=O)c1ccccc1NC(=O)c1cc(-c2cccc(OC)c2)on1	1	106	78	-1	x	96
COc1ccc(CC(=O)Nc2ccc(-c3noc(COc4ccccc4C)n3)cc2)cc1	1	102	84	9	0.47	97
CC1=CC(C)(C)N(C(=O)CSc2nnc(N)s2)c2c(C)cc(C)cc21	x	x	x	x	-1.3	x
N#Cc1ccc(N=c2ssnc2Cl)cc1	1.1	82	2.6*	x	0.65	58
COc1ccc(CC(=O)Nc2nc3ccc(F)cc3s2)cc1S(=O)(=O)N1CCOCC1	1.3	88	39*	x	-0.79	86
Cc1nc2ccccc2c(=O)n1NC(=O)c1c(O)c2ccccc2n(C)c1=O	1.1	92	97	-1	x	107
COC(=O)c1cc2ccsc2n1CC(=O)Nc1ccc(N(C)C)cc1	0.9	102	99	0	-1.5	108

Screening data as filed in PubChem.
